According to ChEMBL document CHEMBL1152985, “Contributions of the combined effects of topoisomerase mutations toward fluoroquinolone resistance in Escherichia coli” (2007):

Columns and labels:
Escherichia coli [1] = experiment: Antibacterial activity against Escherichia coli SKM9 containing gyrA L83, Y87 and parC L80 mutants assessed as increase in MIC by Etest relative to MIC for Escherichia coli 1596 containing gyrA L83 and parC L80 mutants
Escherichia coli [2] = experiment: Antibacterial activity against Escherichia coli SKM18 containing gyrA L83, Y87 and parC I80, G84 mutants assessed as increase in MIC by Etest relative to MIC for Escherichia coli SKM9 containing gyrA L83, Y87 and parC L80 mutants
Escherichia coli [3] = experiment: Antibacterial activity against Escherichia coli 1596 containing gyrA L83 and parC I80, G84 mutants assessed as increase in MIC by Etest relative to MIC for Escherichia coli 1608 containing gyrA mutant; type: functional
Method in brief: (§1)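 Defined isogenic E. coli strains in a C600 background (parent 1609); mutations introduced by λ Red recombineering with temperature-sensitive pSIM5, overnight recovery after electroporation, plasmid cured at 37°C. Fluoroquinolone MICs were read by Etest per the manufacturer's instructions. MICs above the Etest limit were measured by broth macrodilution per CLSI guidelines. Results are expressed as fold change in MIC relative to the comparator strain.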

Escherichia coli [4] = experiment: Antibacterial activity against Escherichia coli 1608 containing gyrA L83, Y87 mutants assessed as increase in MIC by Etest relative to MIC for wild type Escherichia coli 1609
Escherichia coli [5] = experiment: Antibacterial activity against Escherichia coli 1596 containing parC K84 mutant assessed as decrease in MIC by Etest relative to MIC for Escherichia coli 1608 containing gyrA mutant; type: functional
Method in brief: as §1

Escherichia coli [6] = experiment: Antibacterial activity against Escherichia coli 1608 containing gyrA L83 mutant assessed as increase in MIC by Etest relative to MIC for wild type Escherichia coli 1609; type: functional
Method in brief: as §1

COc1c(N2CCNC(C)C2)c(F)cc2c(=O)c(C(=O)O)cn(C3CC3)c12 (configuration not stated) [GATIFLOXACIN]
Ratio (Escherichia coli [1]): 9
Ratio (Escherichia coli [2]): 2
Ratio (Escherichia coli [3]): 1
Ratio (Escherichia coli [4]): 5

CO/N=C1\CN(c2nc3c(cc2F)c(=O)c(C(=O)O)cn3C2CC2)CC1CN (configuration not stated) [GEMIFLOXACIN]
Ratio (Escherichia coli [1]): 9
Ratio (Escherichia coli [3]): 1
MIC (Escherichia coli [5]): 0.007 µg/mL
Ratio (Escherichia coli [4]): 5

Cc1c(F)c(N2CCNC(C)C2)cc2c1c(=O)c(C(=O)O)cn2C1CC1 (configuration not stated) [GREPAFLOXACIN]
MIC (Escherichia coli [5]): 0.014 µg/mL

C[C@H]1COc2c(N3CCN(C)CC3)c(F)cc3c(=O)c(C(=O)O)cn1c23.C[C@H]1COc2c(N3CCN(C)CC3)c(F)cc3c(=O)c(C(=O)O)cn1c23.O [LEVOFLOXACIN]
Ratio (Escherichia coli [1]): 9
Ratio (Escherichia coli [3]): 1
Ratio (Escherichia coli [4]): 5

COc1c(N2C[C@@H]3CCCN[C@@H]3C2)c(F)cc2c(=O)c(C(=O)O)cn(C3CC3)c12 [MOXIFLOXACIN]
Ratio (Escherichia coli [1]): 9
Ratio (Escherichia coli [2]): 10
Ratio (Escherichia coli [3]): 1
MIC (Escherichia coli [5]): 0.028 µg/mL
Ratio (Escherichia coli [6]): 1
Ratio (Escherichia coli [4]): 5

CCn1cc(C(=O)O)c(=O)c2cc(F)c(N3CCNCC3)cc21 [NORFLOXACIN]
Ratio (Escherichia coli [1]): 9
Ratio (Escherichia coli [3]): 5
Ratio (Escherichia coli [4]): 5

C[C@@H]1CN(c2c(F)c(N)c3c(=O)c(C(=O)O)cn(C4CC4)c3c2F)C[C@H](C)N1 [SPARFLOXACIN]
MIC (Escherichia coli [5]): 0.008 µg/mL
